{"source": "ChEMBL document CHEMBL4138133", "about": "“2,3-Dihydro-3β-methoxy Withaferin-A Protects Normal Cells against Stress: Molecular Evidence of Its Potent Cytoprotective Activity” (J Nat Prod, 2017)", "key": {"[1]": {"species": "Homo sapiens", "assay": "Induction of AKT/p38/p44 MAPK-mediated survivin expression level in H2O2 treated human TIG3 cells at 0.6 uM pretreated with H2O2 for 2 hrs followed by compound addition by immunoblot analysis", "summary_of_the_method": "(§1)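 TIG-3 cells stressed with H2O2 (500 μM, 2 h), then recovered in medium containing 0.3 or 0.6 μM compound. Lysed in NP40 buffer; 10−20 μg protein immunoblotted for pAkt Ser473, p-p38 Thr180/Tyr182, p-p44/42 Thr202/Tyr204, β-catenin, survivin, Bcl-2 or full-length PARP-1. Triplicate experiments.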"}, "[2]": {"target": "Mitogen-activated protein kinase 3 (Homo sapiens) (UniProt P27361)", "sequence (P27361 whole entry)": "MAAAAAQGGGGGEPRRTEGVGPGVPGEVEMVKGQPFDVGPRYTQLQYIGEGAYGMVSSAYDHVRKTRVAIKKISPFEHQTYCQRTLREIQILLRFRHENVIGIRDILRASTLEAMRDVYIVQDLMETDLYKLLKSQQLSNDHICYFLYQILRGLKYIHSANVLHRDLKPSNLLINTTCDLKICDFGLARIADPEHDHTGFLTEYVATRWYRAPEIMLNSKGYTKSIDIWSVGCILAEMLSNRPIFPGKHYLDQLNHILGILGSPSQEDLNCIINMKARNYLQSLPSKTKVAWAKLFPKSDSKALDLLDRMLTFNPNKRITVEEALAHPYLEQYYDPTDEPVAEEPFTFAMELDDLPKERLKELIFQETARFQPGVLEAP", "assay": "Induction of ERK1 phosphorylation at Thr202 residues in H2O2 treated human TIG3 cells pretreated with H2O2 for 2 hrs followed by compound addition by immuno fluorescence staining based analysis", "summary_of_the_method": "(§2)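 TIG-3 fibroblasts (DMEM, 10% FBS, 37 °C) stressed with H2O2 (500 μM, 2 h) or UV (50 mJ/cm2), then recovered in compound-supplemented medium. Cells fixed in chilled absolute methanol and immunostained for the marker. Images taken by fluorescence microscopy and staining intensity quantified. Triplicate experiments.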"}, "[3]": {"tested_on": "TIG-3", "assay": "Cytoprotective activity against H2O2-induced oxidative stress in human TIG3 cells assessed as increase in cell survival at 3 uM pretreated with H2O2 for 2 hrs followed by compound addition measured after 72 hrs by crystal violet staining based assay", "format": "functional"}, "[4]": {"tested_on": "TIG-3", "assay": "Effect on p21 WAF1 expression level in human TIG3 cells at 0.3 to 3 uM by immunoblot analysis", "format": "ADME, cell-based", "conditions": "tig-3, 3 µM", "summary_of_the_method": "(§3)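 TIG-3 cells treated with compound, lysed in NP40 buffer (centrifuged 20 min, 4 °C); 10−20 μg protein immunoblotted for indicated proteins; band quantitation from three independent experiments, Student's t or Mann−Whitney test.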"}, "[5]": {"tested_on": "TIG-3", "assay": "Effect on mortalin expression level in human TIG3 cells at 0.3 to 3 uM by immuno fluorescence analysis", "format": "ADME, cell-based", "conditions": "tig-3, 3 µM", "summary_of_the_method": "(§4)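 Methanol-fixed (chilled absolute methanol) TIG-3 fibroblasts treated with Wi-A or 3βmWi-A; immunofluorescence staining with antibodies, imaged by epifluorescence microscopy; signal quantitated from three independent experiments.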"}, "[6]": {"target": "RAC-alpha serine/threonine-protein kinase (Homo sapiens) (UniProt P31749)", "sequence (P31749 whole entry)": "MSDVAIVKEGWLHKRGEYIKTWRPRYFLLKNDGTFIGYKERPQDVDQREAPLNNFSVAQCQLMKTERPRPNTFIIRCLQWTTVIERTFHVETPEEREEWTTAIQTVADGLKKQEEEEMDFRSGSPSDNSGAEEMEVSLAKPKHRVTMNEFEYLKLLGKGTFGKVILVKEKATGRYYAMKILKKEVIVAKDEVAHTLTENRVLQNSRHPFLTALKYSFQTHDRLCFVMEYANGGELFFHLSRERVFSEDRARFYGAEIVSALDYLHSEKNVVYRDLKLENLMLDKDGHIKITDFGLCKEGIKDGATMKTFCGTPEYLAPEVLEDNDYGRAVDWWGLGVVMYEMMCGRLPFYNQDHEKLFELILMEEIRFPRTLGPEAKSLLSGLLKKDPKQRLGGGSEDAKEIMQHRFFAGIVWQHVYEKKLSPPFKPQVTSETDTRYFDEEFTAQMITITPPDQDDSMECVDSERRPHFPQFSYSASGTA", "assay": "Induction of Akt phosphorylation at Ser473 residues in H2O2 treated human TIG3 cells at 0.6 uM pretreated with H2O2 for 2 hrs followed by compound addition by immunoblot analysis", "summary_of_the_method": "as §1"}, "[7]": {"tested_on": "TIG-3", "assay": "Cytoprotective activity against human TIG3 cells assessed as increase in cell viability at 1.5 to 3 uM pretreated with Wi-A at 0.3 uM for 24 hrs followed by compound addition measured after 48 hrs", "format": "functional, cell-based", "summary_of_the_method": "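TIG-3 cells pretreated with 0.3 μM Wi-A for 24 h, then incubated with 1.5 or 3 μM compound for 48 h before viability was read. Triplicate, mean ± SEM.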"}, "[8]": {"tested_on": "TIG-3", "assay": "Cytoprotective activity against H2O2-induced oxidative stress in human TIG3 cells assessed as decrease in CARF level pretreated with H2O2 for 2 hrs followed by compound addition by immuno fluorescence staining based assay", "format": "functional, cell-based"}, "[9]": {"tested_on": "TIG-3", "assay": "Cytoprotective activity against UV irradiation-induced stress in human TIG3 cells assessed as decrease in CARF level irradiated with 50 mJ/cm2 of UV radiations followed by compound addition by immuno fluorescence staining based assay", "format": "functional, cell-based"}, "[10]": {"target": "Kelch-like ECH-associated protein 1 (Homo sapiens, UniProt Q14145)", "sequence (Q14145 whole entry)": "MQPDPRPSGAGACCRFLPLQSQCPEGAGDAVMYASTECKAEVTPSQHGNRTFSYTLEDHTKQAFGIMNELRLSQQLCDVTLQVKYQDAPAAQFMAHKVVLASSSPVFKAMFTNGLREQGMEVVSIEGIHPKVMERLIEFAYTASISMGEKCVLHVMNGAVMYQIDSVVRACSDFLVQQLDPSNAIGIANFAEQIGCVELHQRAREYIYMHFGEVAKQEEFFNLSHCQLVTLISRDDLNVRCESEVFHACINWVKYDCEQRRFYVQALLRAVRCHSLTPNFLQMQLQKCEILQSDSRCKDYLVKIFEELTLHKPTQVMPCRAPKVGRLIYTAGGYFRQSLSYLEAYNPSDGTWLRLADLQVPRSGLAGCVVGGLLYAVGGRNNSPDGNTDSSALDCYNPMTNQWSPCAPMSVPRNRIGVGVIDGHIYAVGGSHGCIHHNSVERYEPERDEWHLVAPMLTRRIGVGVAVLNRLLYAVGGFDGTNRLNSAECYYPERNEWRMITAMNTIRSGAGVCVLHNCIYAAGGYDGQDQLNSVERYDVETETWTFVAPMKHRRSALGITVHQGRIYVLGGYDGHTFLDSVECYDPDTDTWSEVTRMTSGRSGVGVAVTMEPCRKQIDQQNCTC", "assay": "Activation of keap1 in human TIG3 cells assessed as Nrf2 nuclear accumulation at 0.6 uM by immuno staining analysis", "format": "cell-based", "summary_of_the_method": "as §4"}, "[11]": {"tested_on": "TIG-3", "assay": "Cytoprotective activity against H2O2-induced oxidative stress in human TIG3 cells assessed as decrease in 53BP1 level at 0.6 uM pretreated with H2O2 for 2 hrs followed by compound addition by immuno fluorescence staining based analysis", "format": "functional, cell-based", "summary_of_the_method": "as §2"}, "[12]": {"tested_on": "TIG-3", "assay": "Cytotoxicity against human TIG3 cells assessed as reduction in cell viability at 1 to 10 uM after 72 hrs", "format": "cell-based", "conditions": "tig-3, 72 h", "summary_of_the_method": "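Normal fibroblasts in DMEM/10% FBS at 37 °C given 0.15 to 50 μM compound for 48 or 72 h; viability determined; triplicate, mean ± SEM.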"}, "[13]": {"target": "RAC-alpha serine/threonine-protein kinase (Homo sapiens) (UniProt P31749)", "assay": "Induction of AKT-mediated beta-catenin expression level in H2O2 treated human TIG3 cells at 0.6 uM pretreated with H2O2 for 2 hrs followed by compound addition by immunoblot analysis", "summary_of_the_method": "as §1"}, "[14]": {"target": "MAP kinase p38 (Homo sapiens) (UniProt O15264+Q15759+Q16539+P53778)", "assay": "Induction of p38 MAPK phosphorylation at Thr180/Tyr182 residues in H2O2 treated human TIG3 cells pretreated with H2O2 for 2 hrs followed by compound addition by immuno fluorescence staining based analysis", "summary_of_the_method": "as §2"}, "[15]": {"target": "Mitogen-activated protein kinase 1 (Homo sapiens) (UniProt P28482)", "sequence (P28482 whole entry)": "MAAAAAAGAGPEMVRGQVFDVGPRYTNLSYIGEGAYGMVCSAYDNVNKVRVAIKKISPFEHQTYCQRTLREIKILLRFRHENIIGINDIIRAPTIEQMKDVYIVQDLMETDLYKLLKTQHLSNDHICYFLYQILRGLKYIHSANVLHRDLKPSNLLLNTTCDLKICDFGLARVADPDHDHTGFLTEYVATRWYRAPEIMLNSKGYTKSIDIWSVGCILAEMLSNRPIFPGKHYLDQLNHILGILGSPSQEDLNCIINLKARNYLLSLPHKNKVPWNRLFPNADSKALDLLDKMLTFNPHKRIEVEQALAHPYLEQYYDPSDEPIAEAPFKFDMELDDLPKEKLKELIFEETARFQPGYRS", "assay": "Induction of ERK2 phosphorylation at Tyr204 residues in H2O2 treated human TIG3 cells pretreated with H2O2 for 2 hrs followed by compound addition by immuno fluorescence staining based analysis", "summary_of_the_method": "as §2"}, "[16]": {"tested_on": "TIG-3", "assay": "Cytoprotective activity against H2O2-induced oxidative stress in human TIG3 cells assessed as increase in Bcl2 level at 0.6 uM pretreated with H2O2 for 2 hrs followed by compound addition by immunoblot analysis", "format": "functional, cell-based", "summary_of_the_method": "as §1"}, "[17]": {"tested_on": "TIG-3", "assay": "Cytoprotective activity against H2O2-induced oxidative stress in human TIG3 cells assessed as increase in full length PARP level at 0.6 uM pretreated with H2O2 for 2 hrs followed by compound addition by immunoblot analysis", "format": "functional, cell-based", "summary_of_the_method": "as §1"}, "[18]": {"target": "Mitogen-activated protein kinase 1 (Homo sapiens) (UniProt P28482)", "assay": "Induction of ERK2 phosphorylation at Tyr204 residues in H2O2 treated human TIG3 cells at 0.6 uM pretreated with H2O2 for 2 hrs followed by compound addition by immunoblot analysis", "summary_of_the_method": "as §1"}, "[19]": {"tested_on": "TIG-3", "assay": "Cytoprotective activity against UV irradiation-induced stress in human TIG3 cells assessed as increase in cell survival at 3 uM irradiated with 50 mJ/cm2 of UV radiations followed by compound addition measured after 72 hrs by crystal violet staining based assay", "format": "functional"}, "[20]": {"tested_on": "TIG-3", "assay": "Induction of oxidative stress against human TIG3 cells assessed as increase in CARF mRNA levels by RT-PCR analysis", "format": "cell-based", "summary_of_the_method": "(§5)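 Total RNA from treated TIG-3 cells; cDNA from 2 μg RNA; PCR 95 °C 10 min, 30 cycles (95 °C 45 s, 58 °C 1 min, 72 °C 45 s), 72 °C 10 min; products on 0.8% agarose, band densitometry; three independent experiments.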"}, "[21]": {"tested_on": "TIG-3", "assay": "Cytoprotective activity against UV irradiation-induced stress in human TIG3 cells assessed as decrease in p53 level irradiated with 50 mJ/cm2 of UV radiations followed by compound addition by immuno fluorescence staining based assay", "format": "functional, cell-based"}, "[22]": {"tested_on": "TIG-3", "assay": "Cytoprotective activity against cisplatin-induced stress in human TIG3 cells assessed as increase in cell survival pretreated with cisplatin for 24 hrs followed by compound addition measured after 2 days by crystal violet staining based assay", "format": "functional"}, "[23]": {"tested_on": "TIG-3", "assay": "Effect on p53 expression level in human TIG3 cells at 0.3 to 3 uM by immunoblot analysis", "format": "cell-based", "conditions": "tig-3, 3 µM", "summary_of_the_method": "as §3"}, "[24]": {"tested_on": "TIG-3", "assay": "Induction of oxidative stress in human TIG3 cells assessed as increase in GADD45alpha mRNA levels by RT-PCR analysis", "format": "cell-based", "summary_of_the_method": "as §5"}, "[25]": {"tested_on": "TIG-3", "assay": "Cytoprotective activity against doxorubicin-induced stress in human TIG3 cells assessed as increase in cell survival pretreated with doxorubicin for 24 hrs followed by compound addition measured after 2 days by crystal violet staining based assay", "format": "functional"}}, "note": "Active and inactive are the calls of the source. The rule behind the calls is not given here.", "data": [{"smiles": "CO[C@H]1CC(=O)[C@]2(C)[C@H]3CC[C@]4(C)[C@@H]([C@H](C)[C@H]5CC(C)=C(CO)C(=O)O5)CC[C@H]4[C@@H]3C[C@H]3O[C@]32[C@H]1O", "values": [{"measurement": "Activity", "setting": "[1]", "value": "Active"}, {"measurement": "Activity", "setting": "[2]", "value": "Active"}, {"measurement": "Activity", "setting": "[3]", "value": "Active"}, {"measurement": "Activity", "setting": "[4]", "value": "Non-Toxic"}, {"measurement": "Activity", "setting": "[5]", "value": "Non-Toxic"}, {"measurement": "Activity", "setting": "[6]", "value": "Active"}, {"measurement": "Activity", "setting": "[7]", "value": "Active"}, {"measurement": "Activity", "setting": "[8]", "value": "Active"}, {"measurement": "Activity", "setting": "[9]", "value": "Active"}, {"measurement": "Activity", "setting": "[10]", "value": "Not Active"}, {"measurement": "Activity", "setting": "[11]", "value": "Active"}, {"measurement": "Activity", "setting": "[12]", "value": "Non-Toxic"}, {"measurement": "Activity", "setting": "[13]", "value": "Active"}, {"measurement": "Activity", "setting": "[14]", "value": "Active"}, {"measurement": "Activity", "setting": "[15]", "value": "Active"}, {"measurement": "Activity", "setting": "[16]", "value": "Active"}, {"measurement": "Activity", "setting": "[17]", "value": "Active"}, {"measurement": "Activity", "setting": "[18]", "value": "Active"}, {"measurement": "Activity", "setting": "[19]", "value": "Active"}, {"measurement": "Activity", "setting": "[20]", "value": "Non-Toxic"}, {"measurement": "Activity", "setting": "[21]", "value": "Active"}, {"measurement": "Activity", "setting": "[22]", "value": "Dose-dependent effect"}, {"measurement": "Activity", "setting": "[23]", "value": "Non-Toxic"}, {"measurement": "Activity", "setting": "[24]", "value": "Non-Toxic"}, {"measurement": "Activity", "setting": "[25]", "value": "Dose-dependent effect"}]}]}
